Reference: ChEMBL document CHEMBL3525963, “Tissue distribution and elimination of [14C]apixaban in rats” (Drug Metab Dispos, 2011)

Assays:
Rattus norvegicus [1] = test: Biodistribution in fetal brain of pregnant Sprague-Dawley rat at 5 mg/kg, po administered as single dose measured after 0.5 hrs; format: ADME, organism-based; design: dose 5 mg/kg, dosed compound name [14C]-apixaban, route oral; details: in vivo
Method in brief: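 Pregnant SD rats received a single oral gavage of [14C]apixaban at 5 mg/kg (100 μCi/kg; 1.0 mg/mL, 20 μCi/mL in 0.5% Tween 80/Labrafil) after fasting, one dam per time point. Frozen carcasses were cut into 40 µm sagittal sections and read by phosphor-imaging QWBA against [14C]glucose standards. Fetal tissue radioactivity is reported as µg eq/g, with LLOQ 0.037 µg eq/g.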

Liver [2] = test: Biodistribution in female Sprague-Dawley rat liver at 5 mg/kg, po administered as single dose measured after 0.5 hrs; format: ADME, organism-based; design: dose 5 mg/kg, dosed compound name [14C]-apixaban, route oral; details: in vivo
Method in brief: (§1)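 Quantitative whole-body autoradiography was run after a single 5 mg/kg (100 μCi/kg) oral gavage to fasted female or pregnant SD rats, one rat per time point. Carcasses were frozen in hexane/dry ice, and 40 µm sagittal sections were dried at −20°C for at least 48 h. Sections were exposed to a phosphor plate alongside [14C]glucose standards (0.001–6.5 µCi/g). Results are µg eq/g, with LLOQ 0.037 µg eq/g.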

Liver [3] = test: Biodistribution in female Sprague-Dawley rat liver at 5 mg/kg, po administered as single dose measured after 24 hrs; format: ADME, organism-based; design: dose 5 mg/kg, dosed compound name [14C]-apixaban, route oral; details: in vivo
Method in brief: (§2)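 [¹⁴C]Apixaban given by oral gavage at 5 mg/kg (100 μCi/kg) in 0.5% Tween 80 in Labrafil (1.0 mg/mL dosing solution) to rats fasted overnight through 4 h post-dose. One rat per time point; carcass frozen in hexane/dry ice. Quantitative whole-body autoradiography used 40 µm sagittal sections and a phosphor imaging plate calibrated with [¹⁴C]glucose standards (0.001–6.5 μCi/g). Read-out in µg eq apixaban/g; LLOQ 0.037 μg eq/g.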

Muscle tissue [4] = test: Biodistribution in female Sprague-Dawley rat muscle at 5 mg/kg, po administered as single dose measured after 1 hr; format: ADME, organism-based; design: dose 5 mg/kg, dosed compound name [14C]-apixaban, route oral; details: in vivo; method in brief: as §2
Harderian gland [5] = test: Biodistribution in male Sprague-Dawley rat harderian gland at 5 mg/kg, po administered as single dose measured after 72 hrs; format: ADME, organism-based; design: dose 5 mg/kg, dosed compound name [14C]-apixaban, route oral; details: in vivo
Method in brief: (§3)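 Fasted male SD rats (225-252 g) each received one oral gavage dose of [14C]apixaban, 5 mg/kg (100 μCi/kg), in 0.5% Tween 80/Labrafil vehicle. One rat was killed per time point, from 0.5 to 168 h. Frozen carcasses were cut into 40 µm sagittal whole-body sections and read by QWBA phosphor imaging against [14C]glucose calibrants. Results are in µg apixaban eq/g; BLQ <0.037 µg eq/g.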

Rattus norvegicus [6] = test: Biodistribution in male Sprague-Dawley rat salivary gland at 5 mg/kg, po administered as single dose measured after 24 hrs; format: ADME, organism-based; design: dose 5 mg/kg, dosed compound name [14C]-apixaban, route oral; details: in vivo
Blood [7] = test: Biodistribution in female Sprague-Dawley rat blood at 5 mg/kg, po administered as single dose measured after 4 hrs; format: ADME, organism-based; design: dose 5 mg/kg, dosed compound name [14C]-apixaban, route oral; details: in vivo; method in brief: as §2
Lung = test: Biodistribution in male Sprague-Dawley rat lung at 5 mg/kg, po administered as single dose measured after 72 hrs; format: ADME, organism-based; design: dose 5 mg/kg, dosed compound name [14C]-apixaban, route oral; details: in vivo; method in brief: as §3
Plasma = test: Drug metabolism in Sprague-Dawley rat plasma assessed as apixaban level at 5 mg/kg, po by HPLC method; format: ADME, organism-based; design: dose 5 mg/kg, dosed compound name [14C]-apixaban, route oral; details: in vivo
Method in brief: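 After a 5 mg/kg oral dose, samples were radioprofiled by HPLC. The column was C18 with a 0.4% formic acid (pH 3.2)/acetonitrile gradient at 0.7 mL/min. Fractions were collected every 0.25 min and counted for radioactivity. Peaks were identified by ESI LC/MS/MS against synthetic standards. Milk was taken at 1, 6, 12 and 24 h.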

Rattus norvegicus [8] = test: Biodistribution in female Sprague-Dawley rat brown fat at 5 mg/kg, po administered as single dose measured after 72 hrs; format: ADME, organism-based, Brown adipose tissue; design: dose 5 mg/kg, dosed compound name [14C]-apixaban, route oral; details: in vivo; method in brief: as §1
Rattus norvegicus [9] = test: Biodistribution in male Sprague-Dawley rat kidney cortex at 5 mg/kg, po administered as single dose measured after 0.5 hrs; format: ADME, organism-based; design: dose 5 mg/kg, dosed compound name [14C]-apixaban, route oral; details: in vivo
Thymus = test: Biodistribution in pregnant Sprague-Dawley rat thymus at 5 mg/kg, po administered as single dose measured after 48 hrs; format: ADME, organism-based; design: dose 5 mg/kg, dosed compound name [14C]-apixaban, route oral; details: in vivo
Method in brief: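 Pregnant SD rats (270-319 g) were fasted overnight and given one oral gavage of 5 mg/kg (100 μCi/kg) in 0.5% Tween 80 in Labrafil. One rat was euthanized per time point (0.5, 1, 4, 8, 24, 48 h) and the carcass frozen. 40 µm sagittal sections were phosphor-imaged against [14C]glucose standards and results reported as µg eq/g; LLOQ 0.037 µg eq/g.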

Blood [10] = test: Biodistribution in female Sprague-Dawley rat blood at 5 mg/kg, po administered as single dose measured after 1 hr; format: ADME, organism-based; design: dose 5 mg/kg, dosed compound name [14C]-apixaban, route oral; details: in vivo; method in brief: as §2
Rattus norvegicus [11] = test: Biodistribution in female Sprague-Dawley rat pituitary gland at 5 mg/kg, po administered as single dose measured after 1 hr; format: ADME, organism-based; design: dose 5 mg/kg, dosed compound name [14C]-apixaban, route oral; details: in vivo
Method in brief: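 [14C]apixaban (20 μCi/mL in dosing solution) in 0.5% Tween 80 in Labrafil given by oral gavage to fasted female rats, 206-213 g, at 100 μCi/kg. One rat per time point was euthanized and snap-frozen. Sagittal 40 µm whole-body sections were read by QWBA phosphor imaging against [14C]glucose standards. Results are in µg eq apixaban/g, with LLOQ 0.037 μg eq/g.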

Muscle tissue [12] = test: Biodistribution in male Sprague-Dawley rat muscle at 5 mg/kg, po administered as single dose measured after 8 hrs; format: ADME, organism-based; design: dose 5 mg/kg, dosed compound name [14C]-apixaban, route oral; details: in vivo
Method in brief: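 [14C]apixaban (1.0 mg/mL, 20 μCi/mL) in 0.5% Tween 80 in Labrafil, given by oral gavage at 100 μCi/kg to male rats (225-252 g) fasted overnight through 4 h post-dose. One rat per time point. Carcasses frozen in hexane/dry ice and cut into 40 µm sagittal sections. QWBA read on phosphor plates against [14C]glucose standards, reported as µg eq/g. LLOQ 0.037 µg eq/g.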

[13] = Drug excretion in Sprague-Dawley rat urine assessed as apixaban level at 30 mg/kg, po by HPLC method; details: read-out: Compound recovery
Muscle tissue [14] = test: Biodistribution in pregnant Sprague-Dawley rat muscle at 5 mg/kg, po administered as single dose measured after 1 hr; format: ADME, organism-based; design: dose 5 mg/kg, dosed compound name [14C]-apixaban, route oral; details: in vivo
Rattus norvegicus [15] = test: Biodistribution in male Sprague-Dawley rat pituitary gland at 5 mg/kg, po administered as single dose measured after 24 hrs; format: ADME, organism-based; design: dose 5 mg/kg, dosed compound name [14C]-apixaban, route oral; details: in vivo; method in brief: as §3
Harderian gland [16] = test: Biodistribution in male Sprague-Dawley rat harderian gland at 5 mg/kg, po administered as single dose measured after 0.5 hrs; format: ADME, organism-based; design: dose 5 mg/kg, dosed compound name [14C]-apixaban, route oral; details: in vivo; method in brief: as §2
[17] = Drug level in lactating Sprague-Dawley rat milk at 5 mg/kg, po administered as single dose after 0.5 hrs; format: ADME, organism-based; design: dose 5 mg/kg, dosed compound name [14C]-apixaban, route oral; details: in vivo
Rattus norvegicus [18] = test: Biodistribution in fetal blood of pregnant Sprague-Dawley rat at 5 mg/kg, po administered as single dose measured after 4 hrs; format: ADME, organism-based; design: dose 5 mg/kg, dosed compound name [14C]-apixaban, route oral; details: in vivo
Method in brief: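 Pregnant rats, 270-319 g and fasted overnight, received [14C]apixaban by oral gavage at 100 μCi/kg in 0.5% Tween 80/Labrafil. One dam per time point was euthanized and frozen in hexane/dry ice. Fetal tissue radioactivity was measured by QWBA on 40 µm sagittal sections calibrated with [14C]glucose standards. Values are in µg eq/g, with LLOQ 0.037 μg eq/g.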

Muscle tissue [19] = test: Biodistribution in female Sprague-Dawley rat muscle at 5 mg/kg, po administered as single dose measured after 8 hrs; format: ADME, organism-based; design: dose 5 mg/kg, dosed compound name [14C]-apixaban, route oral; details: in vivo; method in brief: as §2
Spleen = test: Biodistribution in pregnant Sprague-Dawley rat spleen at 5 mg/kg, po administered as single dose measured after 0.5 hrs; format: ADME, organism-based; design: dose 5 mg/kg, dosed compound name [14C]-apixaban, route oral; details: in vivo
Brain = test: Biodistribution in pregnant Sprague-Dawley rat brain at 5 mg/kg, po administered as single dose measured after 8 hrs; format: ADME, organism-based; design: dose 5 mg/kg, dosed compound name [14C]-apixaban, route oral; details: in vivo

Radiolabel recovery (Rattus norvegicus [1]): < 0.037 ugequiv/g | Radiolabel recovery (Liver [2]): 2.67 µgequiv/g | Radiolabel recovery (Liver [3]): < 0.037 ugequiv/g | Radiolabel recovery (Muscle tissue [4]): 0.27 ugequiv/g | Radiolabel recovery (Harderian gland [5]): Not detected assumed BLQ | Radiolabel recovery (Rattus norvegicus [6]): < 0.037 ugequiv/g | Radiolabel recovery (Blood [7]): 0.35 ugequiv/g | Radiolabel recovery (Lung): Not detected assumed BLQ | Compound recovery (Plasma): 97% | Radiolabel recovery (Rattus norvegicus [8]): Not detected assumed BLQ | Radiolabel recovery (Rattus norvegicus [9]): 0.81 ugequiv/g | Radiolabel recovery (Thymus): Not detected assumed BLQ | Radiolabel recovery (Blood [10]): 0.88 ugequiv/g | Radiolabel recovery (Rattus norvegicus [11]): 0.42 ugequiv/g | Radiolabel recovery (Muscle tissue [12]): 0.06 ugequiv/g | dose excreted [13]: 93% | Radiolabel recovery (Muscle tissue [14]): 0.46 ugequiv/g | Radiolabel recovery (Rattus norvegicus [15]): Not detected assumed BLQ | Radiolabel recovery (Harderian gland [16]): 0.21 ugequiv/g | Radiolabel recovery [17]: 2.75 µg/mL | Radiolabel recovery (Rattus norvegicus [18]): 0.51 ugequiv/g | Radiolabel recovery (Muscle tissue [19]): 0.08 ugequiv/g | Radiolabel recovery (Spleen): 0.46 ugequiv/g | Radiolabel recovery (Brain): < 0.037 ugequiv/g
Compound: COc1ccc(-n2nc(C(N)=O)c3c2C(=O)N(c2ccc(N4CCCC[14C]4=O)cc2)CC3)cc1
